≈ marks a conversion by molar mass, not a printed value.
Key:
[1] = Solubility is determined at pH 4.0; format: physicochemical; conditions: buffer
Outline: (§1)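 Excess solid was equilibrated 24 h at 25 °C in 100 mM phosphate buffer pH 4.0, or in βG buffer (acetic acid/bis-tris/triethanolamine) pH 7.0. Samples were filtered through 0.22 µm, diluted in mobile phase and quantified by C18 HPLC (45% MeOH/25 mM phosphate pH 2.55, fluorescence ex 397/em 482 nm) against calibration curves. Values are in mg/mL.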

[2] = Cytotoxicity expressed as the concentration that inhibited incorporation of [3H]thymidine into cellular DNA of human cervical cells (CaSki); format: functional, cell-based
Outline: (§2)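 Exponentially growing tumour cells, 1-1.5 × 10⁴ cells/well, in RPMI with 10% bovine serum plus penicillin/streptomycin, exposed 72 h (37 °C, 5% CO₂) to a drug concentration series. Drugs were dissolved in DMSO (≤0.5% final) or in medium. [³H]thymidine incorporation into DNA was read after PBS wash and trypsin harvest. IC50 was interpolated from log dose-response curves, as means of 1-3 experiments in triplicate.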

[3] = Cytotoxicity in the presence of beta-Glucuronidase (betaG, 5 micro g/ml) towards human cervical cells(CaSki); format: functional, cell-based
Outline: (§3)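 Same 72 h [³H]thymidine-incorporation assay (1-1.5 × 10⁴ cells/well in RPMI/10% bovine serum, 37 °C, 5% CO₂), with β-glucuronidase added at 5 µg/mL alongside the drug concentration series. Controls were medium or 0.5% DMSO. IC50 was interpolated from log dose-response curves, as means of 1-3 experiments in triplicate.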

COLO 205 [4] = assay: Cytotoxicity expressed as the concentration that inhibited incorporation of [3H]thymidine into cellular DNA of human colorectal cells (COLO 205); format: functional, cell-based; outline: as §2
COLO 205 [5] = assay: Cytotoxicity in the presence of beta-Glucuronidase (betaG, 5 micro g/ml) towards human colorectal cells(COLO 205); format: functional, cell-based; outline: as §3
HT-29 [6] = assay: Cytotoxicity in the presence of beta-Glucuronidase (betaG, 5 micro g/ml) towards human colorectal cells (HT-29); format: functional, cell-based; outline: as §3
HepG2 [7] = assay: Cytotoxicity expressed as the concentration that inhibited incorporation of [3H]-thymidine into cellular DNA of human hepatocellular cells (HepG2); format: functional, cell-based; outline: as §2
HepG2 [8] = assay: Cytotoxicity in the presence of beta-Glucuronidase (betaG, 5 micro g/ml) towards human hepatocellular cells (HepG2); format: functional, cell-based; outline: as §3
[9] = Percentage of compound converted to 9-aminocamptothecin for hydrolysis by beta-Glucuronidase( incubated at pH 7.0 for 2 hr at 37 degrees Celsius at the concentration 0.01 ug/mL); format: ADME; conditions: buffer, pH 7, 2 h
Outline: (§4)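 The reaction was quenched with ice-cold MeOH/5% H₃PO₄ (6/1) and centrifuged. Supernatant was analysed by reversed-phase C18 HPLC with fluorescence detection (ex 397/em 482 nm) to give the % converted to 9-aminocamptothecin.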

[10] = Percentage of compound converted to 9-aminocamptothecin for hydrolysis by beta-Glucuronidase( incubated at pH 7.0 for 2 hr at 37 degrees Celsius at the concentration 0.1 ug/mL); format: ADME; conditions: buffer, pH 7, 2 h; outline: as §4
[11] = Percentage of compound converted to 9-aminocamptothecin for hydrolysis by beta-Glucuronidase(incubated at pH 7.0 for 2 hr at 37 degrees Celsius at the concentration 0.5 ug/mL); format: ADME; conditions: buffer, pH 7, 2 h; outline: as §4
[12] = Solubility is determined at pH 7.0; format: physicochemical; conditions: buffer; outline: as §1
[13] = Percentage of compound converted to 9-aminocamptothecin for hydrolysis by beta-Glucuronidase( incubated at pH 7.0 for 2 h at 37 degrees Celsius at the concentration 0.05 ug/mL); format: ADME; conditions: buffer, pH 7, 2 h; outline: as §4
NCI-H928 [14] = assay: Cytotoxicity expressed as the concentration that inhibited incorporation of [3H]-thymidine into cellular DNA of human lung carcinoma cells (H928); format: functional, cell-based; outline: as §2
NCI-H928 [15] = assay: Cytotoxicity in the presence of beta-Glucuronidase (betaG, 5 micro g/ml) towards human lung carcinoma cells (H928); format: functional, cell-based; outline: as §3
HT-29 [16] = assay: Cytotoxicity expressed as the concentration that inhibited incorporation of [3H]thymidine into cellular DNA of human colorectal cells (HT-29); format: functional, cell-based; outline: as §2
HepG2 [17] = assay: Cytotoxicity expressed as the concentration that inhibited incorporation of [3H]thymidine into cellular DNA of human hepatocellular cells (HepG2); format: functional, cell-based; outline: as §2

Row | SMILES | solubility [1] [µg/mL] | IC50 [2] [nM] | IC50 (COLO 205 [4]; colo 205) [nM] | IC50 (HepG2 [8]) [nM] | solubility [12] | IC50 (NCI-H928 [14]) [nM] | IC50 (HT-29 [16]) [nM] | IC50 (HepG2 [17]) [nM] | IC50 ([2]; Homo sapiens) [nM] | IC50 (COLO 205 [4]; Homo sapiens, COLO 205) [nM] | other results
1 | CC[C@@]1(O)C(=O)OCc2c1cc1n(c2=O)Cc2cc3c(NC(=O)OCc4ccc(O[C@@H]5O[C@H](C(=O)[O-])[C@@H](O)[C@H](O)[C@H]5O)cc4)cccc3nc2-1.[K+] | 25000 | 510 | 460 | 6.7 |  |  |  |  |  |  | IC50 ([3]; Homo sapiens): 9.1 nM; IC50 (COLO 205 [5]; Homo sapiens, COLO 205): 8.2 nM; IC50 (HT-29 [6]; Homo sapiens, HT-29): 11 nM; IC50 (HepG2 [7]): 280 nM
2 | CC[C@@]1(O)C(=O)OCc2c1cc1n(c2=O)Cc2cc3c(NC(=O)OCc4ccc(O[C@@H]5O[C@H](C(=O)O)[C@@H](O)[C@H](O)[C@H]5O)cc4)cccc3nc2-1 | 500 (≈ 725 µM) | 190 | 200 | 2.9 | 110 mg/kg | 300 | 150 | 110 |  |  | Conversion [9]: 45%; Conversion [10]: 98%; Conversion [11]: 92%; Conversion [13]: 92%; IC50 [3]: 7.8 nM; IC50 (COLO 205 [5]; colo 205): 8 nM; IC50 (NCI-H928 [15]): 7.9 nM; IC50 (HT-29 [6]; ht-29): 6.6 nM
3 | CC[C@@]1(O)C(=O)OCc2c1cc1n(c2=O)Cc2cc3c(N)cccc3nc2-1 [9-AMINOCAMPTOTHECIN] | 6 (≈ 16.5 µM) |  |  |  | 60 µg/mL (≈ 165 µM) | 7.9 | 7.4 | 3.5 | 8.5 | 6.6 | 
4 | CC[C@@]1(O)C(=O)OCc2c1cc1n(c2=O)Cc2cc3ccccc3nc2-1 [CAMPTOTHECIN] |  |  |  |  |  | 7.8 |  | 6.3 | 8.5 | 5.4 | 

From ChEMBL document CHEMBL1132107, “Design and synthesis of water-soluble glucuronide derivatives of camptothecin for cancer prodrug monotherapy and antibody-directed enzyme prodrug therapy (ADEPT)” (J Med Chem, 1999)
